Laboratory results taken from ChEMBL document CHEMBL4229344 (Eur J Med Chem, 2018).

Legend:
[1] = target: Platelet-derived growth factor receptor alpha (Homo sapiens, UniProt P16234); assay: Inhibition of PDGFRalpha in human EOL-1 cells assessed as decrease in STAT5 phosphorylation at Y694 residue after 2 hrs in presence of PDGF-AA by Western blot analysis; format: cell-based
[2] = test system: Phosphatidylinositol 4,5-bisphosphate 3-kinase catalytic subunit alpha isoform (Homo sapiens), P42336 [E542K]; assay: Binding affinity to human partial length PIK3CA E542K mutant (R108 to N1068 residues) expressed in mammalian expression system assessed as residual binding level at 1 uM by Kinomescan method relative to control
Outline: (§1)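 Kinome-wide single-concentration binding screen (KINOMEscan) at 1 μM against a panel of 468 purified kinases and mutants. Read-out is relative binding of each kinase compared with control. Selectivity across the panel was summarised as an S(10) score.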

[3] = target: ALK tyrosine kinase receptor (Homo sapiens) (UniProt Q9UM73); assay: Binding affinity to wild-type human partial length ALK (I1088 to E1409 residues) expressed in mammalian expression system assessed as residual binding level at 1 uM by Kinomescan method relative to control
Outline: (§2)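 Single-concentration KINOMEscan (DiscoverX) binding screen at 1 μM against a panel of 468 purified kinases and mutants. The read-out is binding relative to control.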

[4] = target: Serine/threonine-protein kinase Nek6 (Homo sapiens) (UniProt Q9HC98); assay: Binding affinity to wild-type human full length NEK6 (M8 to T313 residues) expressed in bacterial expression system assessed as residual binding level at 1 uM by Kinomescan method relative to control; outline: as §2
[5] = target: Serine/threonine-protein kinase Nek1 (Homo sapiens) (UniProt Q96PY6); assay: Binding affinity to wild-type human partial length NEK1 (M1 to K278 residues) expressed in bacterial expression system assessed as residual binding level at 1 uM by Kinomescan method relative to control
[6] = target: Cyclin-dependent kinase 9 (Homo sapiens) (UniProt P50750); assay: Binding affinity to wild-type human full length CDK9 (M1 to F372 residues) expressed in bacterial expression system assessed as residual binding level at 1 uM by Kinomescan method relative to control
Outline: (§3)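 Single-concentration (1 μM) competition-binding screen run by KINOMEscan against a panel of 468 purified kinases and mutants. The read-out is the relative binding activity of the test compound to each kinase.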

[7] = target: cAMP-dependent protein kinase catalytic subunit alpha (Homo sapiens) (UniProt P17612); assay: Binding affinity to wild-type human partial length PKAC-alpha (G10 to F351 residues) expressed in bacterial expression system assessed as residual binding level at 1 uM by Kinomescan method relative to control
[8] = target: Protein kinase C epsilon type (Homo sapiens) (UniProt Q02156); assay: Binding affinity to wild-type human partial length PRKCE (A378 to P737 residues) expressed in mammalian expression system assessed as residual binding level at 1 uM by Kinomescan method relative to control
Outline: (§4)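 KINOMEscan competition binding against a panel of 468 purified kinases/mutants, compound tested at 1 μM; readout is relative binding activity versus control.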

[9] = target: Dual specificity mitogen-activated protein kinase kinase 7 (Homo sapiens) (UniProt O14733); assay: Binding affinity to wild-type human full length MKK7 (M1 to R419 residues) expressed in mammalian expression system assessed as residual binding level at 1 uM by Kinomescan method relative to control; outline: as §2
[10] = target: Mitogen-activated protein kinase 1 (Homo sapiens) (UniProt P28482); assay: Binding affinity to wild-type human full length ERK2 (M1 to S360 residues) expressed in bacterial expression system assessed as residual binding level at 1 uM by Kinomescan method relative to control
Outline: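 KINOMEscan competition binding against 468 purified kinases/mutants, test compound at 1 µM; residual binding relative to control.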

[11] = target: Dual specificity mitogen-activated protein kinase kinase 1 (Homo sapiens) (UniProt Q02750); assay: Binding affinity to wild-type human full length MEK1 (M1 to V393 residues) expressed in mammalian expression system assessed as residual binding level at 1 uM by Kinomescan method relative to control; outline: as §2
[12] = target: Beta-adrenergic receptor kinase 1 (Homo sapiens) (UniProt P25098); assay: Binding affinity to wild-type human full length GRK2 (M1 to L689 residues) expressed in mammalian expression system assessed as residual binding level at 1 uM by Kinomescan method relative to control; outline: as §3
[13] = target: Cyclin-dependent kinase-like 3 (Homo sapiens) (UniProt Q8IVW4); assay: Binding affinity to wild-type human partial length CDKL3 (M1 to D327 residues) expressed in bacterial expression system assessed as residual binding level at 1 uM by Kinomescan method relative to control
Outline: (§5)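 Kinome-wide competition binding screen against a panel of 468 purified kinases/mutants, with the test compound at a single concentration of 1 μM. Read-out is the relative binding activity of each kinase in the presence of compound.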

[14] = target: Tyrosine-protein kinase Blk (Homo sapiens) (UniProt P51451); assay: Binding affinity to wild-type human partial length BLK (G211 to L503 residues) expressed in bacterial expression system assessed as residual binding level at 1 uM by Kinomescan method relative to control; outline: as §2
[15] = test system: Phosphatidylinositol 4,5-bisphosphate 3-kinase catalytic subunit alpha isoform (Homo sapiens), P42336 [I800L]; assay: Binding affinity to human partial length PIK3CA I800L mutant (R108 to N1068 residues) expressed in mammalian expression system assessed as residual binding level at 1 uM by Kinomescan method relative to control; outline: as §1
[16] = target: Ribosomal protein S6 kinase alpha-1 (Homo sapiens) (UniProt Q15418); assay: Binding affinity to wild-type human partial length C-terminal RSK1 kinase domain 2 (P360 to L681 residues) expressed in bacterial expression system assessed as residual binding level at 1 uM by Kinomescan method relative to control
[17] = target: Serine/threonine-protein kinase Sgk3 (Homo sapiens) (UniProt Q96BR1); assay: Binding affinity to wild-type human partial length SGK3 (M119 to L496 residues) expressed in mammalian expression system assessed as residual binding level at 1 uM by Kinomescan method relative to control; outline: as §4
[18] = target: Vascular endothelial growth factor receptor 1 (Homo sapiens) (UniProt P17948); assay: Binding affinity to wild-type human partial length FLT1 (R781 to F1239 residues) expressed in bacterial expression system assessed as residual binding level at 1 uM by Kinomescan method relative to control; outline: as §5
[19] = target: Serine/threonine-protein kinase D3 (Homo sapiens) (UniProt O94806); assay: Binding affinity to wild-type human partial length PRKD3 (S543 to E863 residues) expressed in bacterial expression system assessed as residual binding level at 1 uM by Kinomescan method relative to control
[20] = target: Serine/threonine-protein kinase tousled-like 1 (Homo sapiens) (UniProt Q9UKI8); assay: Binding affinity to wild-type human partial length TLK1 (K447 to A754 residues) expressed in bacterial expression system assessed as residual binding level at 1 uM by Kinomescan method relative to control
[21] = target: Tyrosine-protein kinase FRK (Homo sapiens) (UniProt P42685); assay: Binding affinity to wild-type human partial length FRK (A215 to F503 residues) expressed in bacterial expression system assessed as residual binding level at 1 uM by Kinomescan method relative to control; outline: as §5
Sequence of Tyrosine-protein kinase FRK (Homo sapiens) (P42685 whole entry, the tested form may be a part): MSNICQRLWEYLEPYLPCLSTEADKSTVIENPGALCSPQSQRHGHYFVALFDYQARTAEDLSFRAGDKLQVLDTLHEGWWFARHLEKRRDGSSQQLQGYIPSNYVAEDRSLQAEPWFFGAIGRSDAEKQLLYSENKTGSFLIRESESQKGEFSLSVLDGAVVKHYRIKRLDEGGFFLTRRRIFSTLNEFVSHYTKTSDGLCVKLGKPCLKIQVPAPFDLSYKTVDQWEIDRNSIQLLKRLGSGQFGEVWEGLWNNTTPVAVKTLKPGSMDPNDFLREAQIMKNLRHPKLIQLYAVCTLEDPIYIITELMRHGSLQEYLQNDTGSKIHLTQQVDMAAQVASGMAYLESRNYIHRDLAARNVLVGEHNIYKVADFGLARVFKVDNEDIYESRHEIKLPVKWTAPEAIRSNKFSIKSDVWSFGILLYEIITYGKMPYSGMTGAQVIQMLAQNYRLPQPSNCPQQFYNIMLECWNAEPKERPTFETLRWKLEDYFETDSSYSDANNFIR

Sequence of Phosphatidylinositol 4,5-bisphosphate 3-kinase catalytic subunit alpha isoform (Homo sapiens), P42336 [E542K] (P42336 whole entry E542K, the tested form may be a part, canonical isoform): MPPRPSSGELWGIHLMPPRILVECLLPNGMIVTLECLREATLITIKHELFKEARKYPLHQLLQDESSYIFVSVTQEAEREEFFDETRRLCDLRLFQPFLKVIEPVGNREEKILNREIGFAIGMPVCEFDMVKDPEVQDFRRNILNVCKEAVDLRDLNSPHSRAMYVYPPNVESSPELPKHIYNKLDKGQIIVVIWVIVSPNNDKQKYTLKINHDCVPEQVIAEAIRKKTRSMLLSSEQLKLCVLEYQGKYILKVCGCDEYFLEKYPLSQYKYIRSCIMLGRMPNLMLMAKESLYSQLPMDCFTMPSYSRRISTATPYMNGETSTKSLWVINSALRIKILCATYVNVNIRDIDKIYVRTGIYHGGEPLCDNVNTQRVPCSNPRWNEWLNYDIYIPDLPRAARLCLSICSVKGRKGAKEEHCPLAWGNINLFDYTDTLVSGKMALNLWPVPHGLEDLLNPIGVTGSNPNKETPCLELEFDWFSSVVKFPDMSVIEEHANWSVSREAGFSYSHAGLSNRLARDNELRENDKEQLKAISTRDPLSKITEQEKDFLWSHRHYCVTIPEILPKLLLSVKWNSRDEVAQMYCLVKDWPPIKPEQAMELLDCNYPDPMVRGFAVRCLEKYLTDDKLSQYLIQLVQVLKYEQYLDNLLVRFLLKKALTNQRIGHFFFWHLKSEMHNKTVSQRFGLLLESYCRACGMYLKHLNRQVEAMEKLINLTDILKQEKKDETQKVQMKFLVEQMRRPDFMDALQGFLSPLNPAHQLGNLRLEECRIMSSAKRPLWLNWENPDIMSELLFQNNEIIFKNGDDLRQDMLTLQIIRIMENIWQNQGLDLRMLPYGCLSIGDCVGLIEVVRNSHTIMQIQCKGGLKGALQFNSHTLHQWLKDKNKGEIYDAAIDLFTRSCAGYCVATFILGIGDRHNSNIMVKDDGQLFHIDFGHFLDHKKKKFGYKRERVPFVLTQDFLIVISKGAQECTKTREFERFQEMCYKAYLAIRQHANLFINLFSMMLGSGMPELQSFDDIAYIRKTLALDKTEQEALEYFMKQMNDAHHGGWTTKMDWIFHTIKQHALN
Sequence of Phosphatidylinositol 4,5-bisphosphate 3-kinase catalytic subunit alpha isoform (Homo sapiens), P42336 [I800L] (P42336 whole entry I800L, the tested form may be a part, canonical isoform): as the sequence (P42336 whole entry E542K, the tested form may be a part, canonical isoform) above, with K542E, I800L counted along it
Sequence of ALK tyrosine kinase receptor (Homo sapiens) (Q9UM73 19-1620 limits assumed): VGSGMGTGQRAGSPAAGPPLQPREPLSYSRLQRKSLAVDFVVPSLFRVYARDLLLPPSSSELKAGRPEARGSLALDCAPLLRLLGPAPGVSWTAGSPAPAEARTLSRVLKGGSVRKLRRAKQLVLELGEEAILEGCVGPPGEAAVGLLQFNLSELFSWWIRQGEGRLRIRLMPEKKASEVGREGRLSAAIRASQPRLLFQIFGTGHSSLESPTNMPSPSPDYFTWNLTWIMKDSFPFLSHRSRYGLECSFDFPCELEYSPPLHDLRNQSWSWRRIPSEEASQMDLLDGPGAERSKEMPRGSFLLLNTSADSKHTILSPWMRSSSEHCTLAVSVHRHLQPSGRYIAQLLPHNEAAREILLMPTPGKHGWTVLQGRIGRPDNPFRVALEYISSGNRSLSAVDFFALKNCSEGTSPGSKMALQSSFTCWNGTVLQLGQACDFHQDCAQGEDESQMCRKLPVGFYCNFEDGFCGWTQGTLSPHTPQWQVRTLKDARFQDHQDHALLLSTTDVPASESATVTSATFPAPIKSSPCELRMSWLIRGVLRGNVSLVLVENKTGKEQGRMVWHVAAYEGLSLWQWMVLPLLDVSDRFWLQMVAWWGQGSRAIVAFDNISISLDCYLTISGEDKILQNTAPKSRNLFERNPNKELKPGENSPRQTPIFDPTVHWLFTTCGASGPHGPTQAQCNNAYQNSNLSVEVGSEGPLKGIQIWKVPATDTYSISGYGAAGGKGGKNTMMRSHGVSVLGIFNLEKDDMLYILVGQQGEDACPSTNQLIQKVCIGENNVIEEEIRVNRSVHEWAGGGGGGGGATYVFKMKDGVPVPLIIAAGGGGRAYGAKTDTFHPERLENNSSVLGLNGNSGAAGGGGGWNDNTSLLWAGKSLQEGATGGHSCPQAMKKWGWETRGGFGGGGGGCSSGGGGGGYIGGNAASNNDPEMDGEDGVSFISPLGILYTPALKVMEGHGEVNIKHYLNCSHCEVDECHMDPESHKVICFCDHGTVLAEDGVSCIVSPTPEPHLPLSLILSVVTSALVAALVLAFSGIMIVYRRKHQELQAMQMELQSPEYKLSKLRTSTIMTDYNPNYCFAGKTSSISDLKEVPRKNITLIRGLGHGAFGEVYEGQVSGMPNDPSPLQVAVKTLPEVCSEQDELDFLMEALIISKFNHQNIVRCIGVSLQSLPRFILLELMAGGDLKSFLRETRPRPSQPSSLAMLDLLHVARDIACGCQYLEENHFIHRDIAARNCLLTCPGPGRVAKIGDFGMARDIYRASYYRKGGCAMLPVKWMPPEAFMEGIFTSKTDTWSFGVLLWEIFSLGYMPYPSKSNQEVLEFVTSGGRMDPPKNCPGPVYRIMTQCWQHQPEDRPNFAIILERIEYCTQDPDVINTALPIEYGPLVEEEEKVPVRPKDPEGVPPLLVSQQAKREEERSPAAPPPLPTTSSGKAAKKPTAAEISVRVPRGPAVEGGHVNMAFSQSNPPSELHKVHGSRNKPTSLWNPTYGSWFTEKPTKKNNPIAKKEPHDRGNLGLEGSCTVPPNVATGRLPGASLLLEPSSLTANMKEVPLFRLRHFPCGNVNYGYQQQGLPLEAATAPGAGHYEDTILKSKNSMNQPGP
Sequence of Beta-adrenergic receptor kinase 1 (Homo sapiens) (P25098 whole entry, the tested form may be a part): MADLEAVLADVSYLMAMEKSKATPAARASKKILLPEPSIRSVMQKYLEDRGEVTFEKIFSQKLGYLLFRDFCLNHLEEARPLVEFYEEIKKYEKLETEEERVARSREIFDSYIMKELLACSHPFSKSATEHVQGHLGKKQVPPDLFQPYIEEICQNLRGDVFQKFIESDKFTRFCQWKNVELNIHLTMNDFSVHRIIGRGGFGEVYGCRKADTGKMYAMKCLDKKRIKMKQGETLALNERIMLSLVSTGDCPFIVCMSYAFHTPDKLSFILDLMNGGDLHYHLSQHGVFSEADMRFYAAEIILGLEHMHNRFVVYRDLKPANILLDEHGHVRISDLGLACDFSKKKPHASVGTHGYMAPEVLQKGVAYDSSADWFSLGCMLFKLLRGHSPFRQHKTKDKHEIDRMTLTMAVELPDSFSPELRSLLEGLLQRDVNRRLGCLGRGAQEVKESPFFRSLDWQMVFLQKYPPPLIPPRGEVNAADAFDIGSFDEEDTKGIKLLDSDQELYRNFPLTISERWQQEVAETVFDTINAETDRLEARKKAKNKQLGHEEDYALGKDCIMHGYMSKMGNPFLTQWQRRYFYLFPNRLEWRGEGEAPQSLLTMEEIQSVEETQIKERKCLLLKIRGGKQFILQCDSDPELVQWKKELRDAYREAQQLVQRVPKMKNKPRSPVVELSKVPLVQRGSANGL
Sequence of Tyrosine-protein kinase Blk (Homo sapiens) (P51451 2-505 limits assumed): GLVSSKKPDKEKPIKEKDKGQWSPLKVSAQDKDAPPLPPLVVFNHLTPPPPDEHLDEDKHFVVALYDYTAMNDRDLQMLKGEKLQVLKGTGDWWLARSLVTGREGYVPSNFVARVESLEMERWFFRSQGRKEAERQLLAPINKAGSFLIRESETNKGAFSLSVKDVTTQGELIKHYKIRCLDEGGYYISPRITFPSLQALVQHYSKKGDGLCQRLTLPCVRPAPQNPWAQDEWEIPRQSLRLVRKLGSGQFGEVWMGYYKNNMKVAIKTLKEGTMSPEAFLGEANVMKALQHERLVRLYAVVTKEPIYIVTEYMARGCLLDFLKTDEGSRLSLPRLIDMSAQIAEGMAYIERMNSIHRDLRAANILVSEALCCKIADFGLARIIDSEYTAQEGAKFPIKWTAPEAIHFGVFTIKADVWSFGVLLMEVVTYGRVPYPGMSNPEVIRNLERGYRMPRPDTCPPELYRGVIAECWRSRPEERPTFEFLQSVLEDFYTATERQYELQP
Sequence of Dual specificity mitogen-activated protein kinase kinase 7 (Homo sapiens) (O14733 whole entry, the tested form may be a part): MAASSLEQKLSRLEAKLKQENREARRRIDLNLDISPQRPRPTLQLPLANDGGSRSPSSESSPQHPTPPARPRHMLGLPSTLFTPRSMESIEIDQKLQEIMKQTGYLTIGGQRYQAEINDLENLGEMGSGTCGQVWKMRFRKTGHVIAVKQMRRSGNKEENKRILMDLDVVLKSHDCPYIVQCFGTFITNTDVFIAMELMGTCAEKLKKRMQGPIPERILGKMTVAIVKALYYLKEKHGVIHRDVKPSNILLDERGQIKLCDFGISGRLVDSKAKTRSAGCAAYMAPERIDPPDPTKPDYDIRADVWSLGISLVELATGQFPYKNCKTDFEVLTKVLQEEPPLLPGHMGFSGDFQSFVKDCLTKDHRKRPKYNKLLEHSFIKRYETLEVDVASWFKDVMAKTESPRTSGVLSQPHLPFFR

For `Cc1ccc(NC(=O)c2ccc(CN(CCN(C)C)C(=O)c3cccnc3)cc2)cc1Nc1nccc(-c2cccnc2)n1`, the inhibition [1] was “Dose-dependent effect”, the Activity [2] was 83% and the Activity [3] was 100%. For the same compound, the Activity [4] was 90%, the Activity [5] was 100% and the Activity [6] was 100%. For the same compound, the Activity [7] was 95%, the Activity [8] was 80% and the Activity [9] was 100%. It also gave an Activity [10] of 83%, an Activity [11] of 97% and an Activity [12] of 100%. It also gave an Activity [13] of 91%, an Activity [14] of 95% and an Activity [15] of 79%. It also gave an Activity [16] of 100%, an Activity [17] of 92% and an Activity [18] of 75%. The Activity [19] was 100%, the Activity [20] was 100% and the Activity [21] was 80%.
